This note sets out measurements from ChEMBL document CHEMBL1124096, “Potential anticonvulsants. 11. Synthesis and anticonvulsant activity of spiro[1,3-dioxolane-2,3'-indolin]-2'-ones and structural analogues” (J Med Chem, 1988).

Data set [1] is filed under the species Mus musculus. Description: Phase II effective dose against mice for maximal electroshock seizure test (MES) for 0.25 hr of test time. The format is functional. A digest of the protocol:
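Phase II quantification: time of peak effect first determined, then median effective dose in the MES test (corneal 60-cycle AC, 50 mA, 0.2 s) found at that time, 0.25 h. Compound given ip.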

The nature of data set [2]: Protective index (TD50/ED50) for MES test in mice. The following applies: mouse, in vivo; read-out: PI. The format is ADME, organism-based. Summed up:
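Protective index taken as TD50 (rotorod) divided by MES ED50. Both measured in Phase II at the time of peak effect, 0.25 h, after ip dosing.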

Data set [3] can be described thus: Phase II effective dose against mice for toxicity test (TOX) for 0.25 hr of test time. The format is organism-based. The following applies: mouse, in vivo. Summed up:
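Phase II: time of peak neurologic toxicity first determined. Median toxic dose then found by rotorod (1-in. knurled rod, 6 rpm, 1 min) at that time, 0.25 h. Compound given ip.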

Data set [4] has as its system Mus musculus. Description: Ability to protect mice against neurotoxicity (rotarod test) at 300 mg/kg for 0.5 hr in Phase I; no. of animals protected/No. of animals tested 0/4. The format is organism-based. Details: dose 300 mg/kg. The note with it: in vivo.
A short description of data set [5]: Ability to protect mice against subcutaneous pentylenetetrazole seizures (sc-Met) threshold test at 100 mg/kg for 0.5 hr in Phase I; no. of animals protected/No. of animals tested= 0/1. The format is functional, organism-based. The arrangement: dose 100 mg/kg.
Data set [6] can be described thus: Ability to protect mice against electrically induced seizures (MES) at 100 mg/kg for 0.5 hr in Phase I; no. of animals protected/No. of animals tested= 0/3. Details: dose 100 mg/kg. The format is functional, organism-based.
Data set [7] in a line: Ability to protect mice against electrically induced seizures (MES) at 300 mg/kg for 0.5 hr in Phase I; no. of animals protected/No. of animals tested= 0/1. The format is functional, organism-based. Details: dose 300 mg/kg.
Data set [8] in a line: Ability to protect mice against subcutaneous pentylenetetrazole seizures (sc-Met) threshold test at 300 mg/kg for 0.5 hr in Phase I; no. of animals protected/No. of animals tested= 0/1. The format is functional, organism-based. Details: dose 300 mg/kg.

Turning to `O=C1Nc2ccc(Br)cc2C12OCCO2`, in the data set filed under Mus musculus [1], the ED50 turned out to be 46.1 mg/kg. Further, the selectivity ratio in data set [2] came out at 1.87. Also, the TD50 at 0.25 h in data set [3] is 86.5 mg/kg.

For the compound `O=C1Nc2ccccc2C12OCCO2`, the ED50 in the data set filed under Mus musculus [1] stood at 69.8 mg/kg. In addition, in data set [2], the selectivity ratio worked out at 1.87. Moreover, in data set [3], the TD50 at 0.25 h came out at 130 mg/kg.

The compound `O=C1Nc2ccccc2C12OCCS2` (stereo unspecified) came in with an ED50 in the data set filed under Mus musculus [1] of 60.4 mg/kg. The selectivity ratio in data set [2] is 1.65.

The compound `O=C1Nc2ccc(Cl)cc2C12OCCO2` returned an ED50 in the data set listed under Mus musculus [1] of 28 mg/kg. Also, the selectivity ratio in data set [2] was 2.28. The same compound showed a TD50 at 0.25 h in data set [3] of 63.7 mg/kg.

Regarding `O=C1Nc2ccccc2C12SCCS2`, in the data set filed under Mus musculus [1], it took a dose of 174 mg/kg to reach the 50% effect level (ED50).

`O=C1Nc2cccc(Cl)c2C12OCCO2` gave an ED50 in the data set filed under Mus musculus [1] of 95.6 mg/kg. In addition, in data set [2], the selectivity ratio came to 1.24. In data set [3], the TD50 at 0.25 h is 122 mg/kg.

In the data set listed under Mus musculus [1], `CN1C(=O)C2(OCCO2)c2ccccc21` gave an ED50 of 90.9 mg/kg. In addition, in data set [2], the selectivity ratio came out at 1.3. Besides, in data set [3], the TD50 at 0.25 h worked out at 118 mg/kg.

In the case of `O=C1N(CN2CCOCC2)c2ccccc2C12OCCO2`, in the data set listed under Mus musculus [1], the 50% effect level (ED50) was put at a dose of 90 mg/kg. Also, in data set [2], the selectivity ratio was determined as 1.89. In data set [3], this compound returned a TD50 at 0.25 h of 170 mg/kg.

In the case of `O=C1Nc2ccccc2C12OCCCO2`, it took a dose of 110 mg/kg to reach the 50% effect level in the data set filed under Mus musculus [1] (ED50). Moreover, in data set [2], the selectivity ratio stood at 1.67.

Take `O=C1Nc2cc(Cl)ccc2C12OCCO2`: the ED50 in the data set listed under Mus musculus [1] turned out to be 72 mg/kg. In addition, the selectivity ratio in data set [2] was 1.68. In addition, in data set [3], the TD50 at 0.25 h came to 121 mg/kg.

As to `COC1(OC)C(=O)Nc2ccccc21`, the ED50 in the data set filed under Mus musculus [1] turned out to be 82 mg/kg. In addition, the selectivity ratio in data set [2] came to 2.47. Further, the TD50 at 0.25 h in data set [3] was 203 mg/kg.

In the case of `O=C1N(Cc2ccccc2)c2ccccc2C12OCCO2`, the Ratio entry (in the data set with Mus musculus [4]; in data set [5]; in data set [6]; in data set [7]; in data set [8]) was “no. of animals protected/No. of animals tested 0/4” in each case.

Consider `O=C1N(CN2CCCCC2)c2ccccc2C12OCCO2`, for which, in data set [2], the selectivity ratio is 1.39. Also, the TD50 at 0.25 h in data set [3] is 187 mg/kg.
